The values that follow come from ChEMBL document CHEMBL3407409, “Synthesis of diethyl 4-substituted-2,6-dimethyl-1,4-dihydropyridine-3,5-dicarboxylates as a new series of inhibitors against yeast α-glucosidase” (Eur J Med Chem, 2015).

What is called IC50 is the concentration needed to halve the response being measured. Read a low IC50 as greater potency in that assay. In general, inhibition refers to the drop in the measured response relative to a control, in per cent. Broadly, the Ki is a dissociation constant, usually derived from enzyme kinetics or from competition with a known ligand. Low values mean higher affinity, high ones lower affinity.

Activity calls are given as the source filed them. The calls are words filed in the database; no cut-off is given here.

Experiment [1] has as its target T1, Alpha-glucosidase MAL12 (Saccharomyces cerevisiae S288c, UniProt P53341). Kind of experiment: Inhibition of Saccharomyces cerevisiae alpha-glucosidase using p-nitrophenyl alpha-D-glucopyranoside as substrate preincubated for 15 mins measured up to 30 mins by spectrophotometry. A digest of the protocol:
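Yeast enzyme 0.2 U/mL held with graded inhibitor levels for 15 min at 37 °C in 0.1 M phosphate buffer pH 6.8, DMSO 7% final; p-nitrophenyl α-D-glucopyranoside 0.7 mM final added, A400 followed up to 30 min. DMSO-only control; % inhibition = 100 − (OD test/OD control) × 100.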

For another experiment, the system named is 3T3. Kind of experiment: Cytotoxicity against […] 3T3 cells by MTT assay. It is filed as cell-based. Conditions: Mus musculus, NIH3T3. The gist of the method: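 […] fibroblast 3T3 cells (2×10^5 cells/mL) grown overnight at 37 °C under CO2, then given serial dilutions (100–12.5 µg/mL) in DMEM with 5% FBS and penicillin/streptomycin. MTT (2 mg/mL in PBS) added for 4 h. Formazan dissolved in DMSO and read at 540 nm; viability taken as the OD ratio.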
For orientation: Tetrazolium dyes change colour on reduction, which living cells bring about.

Experiment [2] has as its target Oligo-1,6-glucosidase IMA1 (Saccharomyces cerevisiae S288c) (UniProt P53051). Kind of experiment: Non-competitive inhibition of Saccharomyces cerevisiae alpha-glucosidase using p-nitrophenyl alpha-D-glucopyranoside as substrate preincubated for 15 mins by Dixon plot method. A digest of the protocol: (§1)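 Kinetics on the yeast enzyme: 1/rate plotted against 1/substrate (Lineweaver-Burk) at several inhibitor levels, e.g. 60, 70 and 80 µM, to see effects on Km and Vmax. Ki taken from a replot of Lineweaver-Burk slopes against inhibitor concentration and checked by Dixon plot (1/rate against inhibitor concentration). Points are the mean of three experiments.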

A further experiment relates to Serpentes. Kind of experiment: Inhibition of snake venom phosphodiesterase-1 using bis-(p-nitropheny1) phosphate as substrate preincubated for 30 mins by spectrophotometry. A digest of the protocol:
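Snake venom enzyme, 0.000742 U/well final, in 33 mM Tris–HCl pH 8.8 with 30 mM Mg-acetate. Pre-incubated 30 min with test samples. Substrate bis-(p-nitrophenyl) phosphate at 0.33 mM. Rate of p-nitrophenol release (change in OD/min) followed at 410 nm, 37 °C, in microplate format. Cysteine and EDTA used as positive controls. Run in triplicate.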

In experiment [3] the target is Carbonic anhydrase 2 (Bos taurus) (UniProt P00921). Kind of experiment: Inhibition of purified bovine erythrocyte carbonic anhydrase 2 using 4-PNA as substrate preincubated for 15 mins by spectrophotometry. A digest of the protocol:
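Bovine erythrocyte CA-II (0.1 mg/mL stock) in 20 mM HEPES-Tris pH 7.4, DMSO 10% final, preincubated with compound for 15 min. Reaction started with 0.7 mM 4-nitrophenyl acetate (in ethanol). 4-Nitrophenol read at 400 nm each minute for 30 min. Triplicates at several concentrations.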

The target in experiment [4] is Oligo-1,6-glucosidase IMA1 (Saccharomyces cerevisiae S288c) (UniProt P53051). Kind of experiment: Ratio of acarbose IC50 to compound IC50 for Saccharomyces cerevisiae alpha-glucosidase using p-nitrophenyl alpha-D-glucopyranoside as substrate preincubated for 15 mins measured up to 30 mins by spectrophotometry.
Experiment [5] has as its target T2, Beta-glucuronidase (Homo sapiens) (UniProt P08236).
T2 sequence (whole entry): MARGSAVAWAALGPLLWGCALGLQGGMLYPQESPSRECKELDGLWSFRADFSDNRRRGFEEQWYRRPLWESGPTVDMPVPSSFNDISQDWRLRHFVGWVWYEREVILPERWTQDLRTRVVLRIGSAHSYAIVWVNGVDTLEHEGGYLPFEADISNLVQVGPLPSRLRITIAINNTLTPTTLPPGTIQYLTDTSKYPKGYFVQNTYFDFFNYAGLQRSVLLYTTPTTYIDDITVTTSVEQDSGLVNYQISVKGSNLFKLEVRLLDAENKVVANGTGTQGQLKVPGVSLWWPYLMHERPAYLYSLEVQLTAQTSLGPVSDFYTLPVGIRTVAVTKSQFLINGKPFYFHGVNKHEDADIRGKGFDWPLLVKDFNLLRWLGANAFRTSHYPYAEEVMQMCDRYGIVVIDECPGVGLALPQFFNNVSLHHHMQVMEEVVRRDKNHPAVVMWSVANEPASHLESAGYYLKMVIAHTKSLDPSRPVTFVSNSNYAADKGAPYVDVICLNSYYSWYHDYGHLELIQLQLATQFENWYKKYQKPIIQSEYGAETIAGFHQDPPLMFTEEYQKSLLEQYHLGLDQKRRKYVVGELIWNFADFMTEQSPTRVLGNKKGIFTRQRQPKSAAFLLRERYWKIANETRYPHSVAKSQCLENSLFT
Kind of experiment: Inhibition of beta-glucuronidase (unknown origin) using p-nitrophenyl-beta-D-glucuronide as substrate preincubated for 30 mins by spectrophotometry. A digest of the protocol:
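Enzyme (1 U) in 0.1 M acetate buffer held with compound (DMSO 2% final) at 37 °C for 30 min. Then 0.4 mM p-nitrophenyl-β-D-glucuronide added and p-nitrophenol read at 405 nm. Run in triplicate.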

The target of experiment [6] is T1, Alpha-glucosidase MAL12. Kind of experiment: Non-competitive inhibition of Saccharomyces cerevisiae alpha-glucosidase using p-nitrophenyl alpha-D-glucopyranoside as substrate preincubated for 15 mins by Lineweaver-Burk plot method. A digest of the protocol:
as §1

Experiment [7] concerns the target T1, Alpha-glucosidase MAL12. Kind of experiment: Competitive inhibition of Saccharomyces cerevisiae alpha-glucosidase using p-nitrophenyl alpha-D-glucopyranoside as substrate preincubated for 15 mins by Lineweaver-Burk plot method.

T1 sequence (P53341 whole entry): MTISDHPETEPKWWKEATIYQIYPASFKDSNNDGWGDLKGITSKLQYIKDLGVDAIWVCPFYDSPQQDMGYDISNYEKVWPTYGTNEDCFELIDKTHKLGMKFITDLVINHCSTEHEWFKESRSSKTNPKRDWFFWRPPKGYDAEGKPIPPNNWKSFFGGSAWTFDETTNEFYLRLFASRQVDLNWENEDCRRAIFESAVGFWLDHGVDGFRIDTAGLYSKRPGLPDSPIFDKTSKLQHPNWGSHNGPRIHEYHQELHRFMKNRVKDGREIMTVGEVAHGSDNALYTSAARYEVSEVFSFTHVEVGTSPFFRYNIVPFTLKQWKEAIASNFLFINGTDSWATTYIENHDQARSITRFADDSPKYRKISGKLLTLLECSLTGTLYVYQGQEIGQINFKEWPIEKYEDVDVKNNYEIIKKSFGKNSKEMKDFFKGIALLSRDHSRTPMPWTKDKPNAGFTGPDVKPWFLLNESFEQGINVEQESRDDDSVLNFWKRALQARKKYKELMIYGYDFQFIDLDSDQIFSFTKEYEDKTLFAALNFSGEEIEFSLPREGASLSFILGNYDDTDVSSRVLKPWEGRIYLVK
Chain of Oligo-1,6-glucosidase IMA1 (Saccharomyces cerevisiae S288c) (P53051 whole entry): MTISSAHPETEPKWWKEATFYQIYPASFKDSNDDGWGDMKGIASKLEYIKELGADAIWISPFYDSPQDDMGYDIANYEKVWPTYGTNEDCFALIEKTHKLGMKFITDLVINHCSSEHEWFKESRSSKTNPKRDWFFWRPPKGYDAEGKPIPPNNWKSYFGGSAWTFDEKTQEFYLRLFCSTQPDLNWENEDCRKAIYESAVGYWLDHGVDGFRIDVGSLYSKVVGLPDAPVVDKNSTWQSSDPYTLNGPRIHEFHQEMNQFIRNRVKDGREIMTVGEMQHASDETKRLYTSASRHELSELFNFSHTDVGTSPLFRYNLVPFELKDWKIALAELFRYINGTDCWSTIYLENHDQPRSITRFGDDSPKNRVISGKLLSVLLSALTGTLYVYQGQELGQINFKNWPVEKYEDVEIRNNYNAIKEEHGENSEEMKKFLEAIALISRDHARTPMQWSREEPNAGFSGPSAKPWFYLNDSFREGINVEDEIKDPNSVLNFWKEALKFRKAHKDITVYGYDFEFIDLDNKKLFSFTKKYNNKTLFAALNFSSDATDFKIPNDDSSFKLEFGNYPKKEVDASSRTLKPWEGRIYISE
Chain of Carbonic anhydrase 2 (Bos taurus) (P00921 2-260 limits assumed): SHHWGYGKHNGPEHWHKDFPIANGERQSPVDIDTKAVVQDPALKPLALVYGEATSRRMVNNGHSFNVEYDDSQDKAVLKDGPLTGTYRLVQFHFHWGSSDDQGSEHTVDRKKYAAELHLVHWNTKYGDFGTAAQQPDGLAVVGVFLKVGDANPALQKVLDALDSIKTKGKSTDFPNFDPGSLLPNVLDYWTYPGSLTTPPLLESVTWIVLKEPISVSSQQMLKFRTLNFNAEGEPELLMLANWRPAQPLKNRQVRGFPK

Take `CCOC(=O)C1=C(C)NC(C)=C(C(=O)OCC)C1c1ccc(OCC)cc1`: the figures for the IC50 against Alpha-glucosidase MAL12 [1] and in the experiment on 3T3 were 124 µM and greater than 30 µM, respectively.

As to `CCOC(=O)C1=C(C)NC(C)=C(C(=O)OCC)C1CCc1ccccc1`, the IC50 against Alpha-glucosidase MAL12 [1] stood at 112 µM; in the experiment on 3T3, 26.7 µM.

`CCOC(=O)C1=C(C)NC(C)=C(C(=O)OCC)C1c1cccc([N+](=O)[O-])c1`: the inhibition entry in experiment [2] is “Active”. The inhibition in the experiment on Serpentes came out at 11.4%; in experiment [3], 11.7%; in experiment [5] it was 22.3%. Further, the Ratio IC50 in experiment [4] was 26. The compound further gave a Ki on Alpha-glucosidase MAL12 [6] of 25 µM. The IC50 was 35 µM on Alpha-glucosidase MAL12 [1] and greater than 30 µM in the experiment on 3T3.

Regarding `CCOC(=O)C1=C(C)NC(C)=C(C(=O)OCC)C1c1ccc(O)c(O)c1`, the results for the IC50 against Alpha-glucosidase MAL12 [1] and in the experiment with 3T3 were 274 µM and 28.6 µM, respectively.

As for `CCOC(=O)C1=C(C)NC(C)=C(C(=O)OCC)C1c1ccc(OC)cc1`, the inhibition is 8.1% in the experiment with Serpentes and 12.4% in experiment [5]. Moreover, the inhibition entry in [3] was “inactive”. Besides, the IC50 is 65.1 µM against Alpha-glucosidase MAL12 [1] and greater than 30 µM in the experiment with 3T3.

Regarding `CCOC(=O)C1=C(C)NC(C)=C(C(=O)OCC)C1c1ccccc1F`, the IC50 on Alpha-glucosidase MAL12 [1] was 60.2 µM; in the experiment on 3T3, greater than 30 µM.

Take `CCOC(=O)C1=C(C)NC(C)=C(C(=O)OCC)C1c1ccc(C)cc1`: the IC50 on Alpha-glucosidase MAL12 [1] is 118 µM; in the experiment with 3T3, greater than 30 µM.

With `CCOC(=O)C1=C(C)NC(C)=C(C(=O)OCC)C1c1ccc(SC)cc1`, the half-maximal inhibitory concentration (IC50) against Alpha-glucosidase MAL12 [1] is 97.4 µM; in the experiment on 3T3, greater than 30 µM.

`CCOC(=O)C1=C(C)NC(C)=C(C(=O)OCC)C1c1cccs1` had an inhibition in the experiment on Serpentes of 8%. In addition, the inhibition result in [3] and in experiment [5] was “inactive” throughout. Also, the figures for the IC50 against Alpha-glucosidase MAL12 [1] and in the experiment with 3T3 were 74.3 µM and greater than 30 µM, respectively.

For the compound `CCOC(=O)C1=C(C)NC(C)=C(C(=O)OCC)C1c1ccc([N+](=O)[O-])cc1`, the inhibition in the experiment on Serpentes is 20.3%; in experiment [3], 9.7%; in [5] it was 14.1%. In addition, the Ratio IC50 in [4] was 18. The IC50 against Alpha-glucosidase MAL12 [1] was 51 µM; in the experiment with 3T3 it was greater than 30 µM. For the same compound, the affinity at Alpha-glucosidase MAL12 [7] corresponds to a Ki of 66 µM.

The compound `CCCCC1C(C(=O)OCC)=C(C)NC(C)=C1C(=O)OCC` displayed an IC50 at Alpha-glucosidase MAL12 [1] of 122 µM.

As to `CCOC(=O)C1=C(C)NC(C)=C(C(=O)OCC)C1c1ccc(Cl)cc1`, the IC50 at Alpha-glucosidase MAL12 [1] came out at 72.4 µM; with 3T3 it was 27.9 µM.
